In ChEMBL document CHEMBL1125209, “Boc-CCK-4 derivatives containing side-chain ureas as potent and selective CCK-a receptor agonists” (J Med Chem, 1991):
pEC50, pIC50: −log10 of the molar value. *1 amine or outer side, *2 acyl side, *3 side chain or, on linkers, in order; H or OH if unused. Where a SMILES comes first, the peptide text is derived from it. Side-chain parts run from the residue outwards. [ ]: non-standard residue; d: D form. The star is where a group is joined. NH(2-CF3-phenyl) = FC(F)(F)c1ccccc1N*; NH(1-naphthyl) = c1ccc2c(N*)cccc2c1; NH(2,6-Me2-phenyl) = Cc1cccc(C)c1N*; NHPh(4-CF3) = FC(F)(F)c1ccc(N*)cc1; NH(3-Cl-phenyl) = Clc1cccc(N*)c1; NH(4-Cl-phenyl) = Clc1ccc(N*)cc1; hCit = NC(=O)NCCCC[C@H](N)C(=O)O; NH(4-Me-phenyl) = Cc1ccc(N*)cc1; NH(2-Me-phenyl) = Cc1ccccc1N*; X3 = O=[N+]([O-])c1ccccc1N*; hLys = NCCCCC[C@H](N)C(=O)O; NH(2-ClPh) = Clc1ccccc1N*; X9 = FC(F)(F)c1cccc(N*)c1; Orn = NCCC[C@H](N)C(=O)O; βNA = c1ccc2cc(N*)ccc2c1; X8 = Clc1ccc(N*)c(Cl)c1; 2Abz = Nc1ccccc1C(=O)O; Boc = CC(C)(C)OC(=O)*; NHcHex = C1CCC(N*)CC1; X1 = Clc1cccc(Cl)c1N*; CO = O=C([*:1])[*:2]; NHBn = c1ccc(CN*)cc1; X2 = CC(C)c1ccccc1N*; NHtBu = CC(C)(C)N*; X10 = Brc1ccccc1N*; X5 = Cc1cccc(N*)c1; X6 = COc1ccccc1N*

Assays:
[1] = target: T1, Cholecystokinin receptor type A (Cavia porcellus, UniProt Q63931); assay: Binding affinity towards cholecystokinin type A receptor in guinea pig pancreas by using [125I]BH-CCK-8 as radioligand; assay type: tissue-based
T1 sequence (Q63931 whole entry): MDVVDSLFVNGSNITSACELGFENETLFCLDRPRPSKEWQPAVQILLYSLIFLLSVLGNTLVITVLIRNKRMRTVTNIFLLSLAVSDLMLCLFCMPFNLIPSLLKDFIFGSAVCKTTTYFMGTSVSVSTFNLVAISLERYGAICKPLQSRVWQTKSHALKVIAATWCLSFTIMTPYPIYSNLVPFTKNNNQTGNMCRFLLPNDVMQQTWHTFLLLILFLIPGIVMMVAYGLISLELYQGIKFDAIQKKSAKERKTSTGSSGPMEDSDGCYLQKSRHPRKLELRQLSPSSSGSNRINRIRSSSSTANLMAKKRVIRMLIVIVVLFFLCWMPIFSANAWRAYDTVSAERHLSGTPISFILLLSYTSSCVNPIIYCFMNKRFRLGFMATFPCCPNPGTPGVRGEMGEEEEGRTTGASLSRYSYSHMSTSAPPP
Method in brief: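 Radioligand displacement of [125I]Bolton-Hunter CCK-8, guinea pig pancreas (CCK-A) or cortex (CCK-B) membranes. […] Each determination was run in duplicate with <5% sample variability. Means ±SE are given where there were three or more determinations.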

[2] = target: T1, Cholecystokinin receptor type A; assay: Binding affinity for Cholecystokinin type A receptor in guinea pig pancreas by using [125I]BH-CCK-8 as radioligand
[3] = species on record: Cavia porcellus; assay: The compound was tested for effective concentration for amylase release in guinea pig pancreatic Acini; assay type: functional
Method in brief: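 Amylase release from guinea pig pancreatic acini. […] Each determination was run in duplicate with <5% sample variability. Means ±SE are given where there were three or more determinations.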

[4] = Selectivity ratio of IC50 measured in guinea pig cortex to that of IC50 for guinea pig pancreas; settings: Cavia porcellus
[5] = species on record: Cavia porcellus; assay: Percentage response in phosphoinositide hydrolysis relative to maximal response elicited by CCK-8 in guinea pig pancreatic acini; assay type: functional
Method in brief: (§1)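 Guinea pig pancreatic acini, phosphoinositide hydrolysis. […] Efficacy is expressed as % of the maximal response elicited by CCK-8. Each determination was run in duplicate with <5% sample variability. Means ±SE are given for three or more determinations.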

[6] = species on record: Cavia porcellus; assay: Effective concentration for hydrolysis of phosphoinositide in guinea pig pancreatic Acini; assay type: functional; method in brief: as §1

Row | pIC50 [1] | pIC50 [2] | pEC50 [3] | Selectivity [4] | pEC50 [6] | SMILES | Max response [5] [%]
1 | 6.66 |  |  |  |  | Cc1ccccc1/N=C(/S)NCCCC[C@H](NC(=O)[C@H](Cc1c[nH]c2ccccc12)NC(=O)OC(C)(C)C)C(=O)N[C@@H](CC(=O)O)C(=O)N[C@@H](Cc1ccccc1)C(N)=O | 
2 |  | 6.57 |  |  |  | CC(C)(C)OC(=O)N[C@@H](Cc1c[nH]c2ccccc12)C(=O)N[C@@H](CCCC/N=C(\S)Nc1ccc(Cl)cc1)C(=O)N[C@@H](CC(=O)O)C(=O)N[C@@H](Cc1ccccc1)C(N)=O | 
3 |  | 7.00 | 7.70 | 29 |  | CC(C)(C)OC(=O)N[C@@H](Cc1c[nH]c2ccccc12)C(=O)N[C@@H](CCCC/N=C(\S)Nc1ccccc1Cl)C(=O)N[C@@H](CC(=O)O)C(=O)N[C@@H](Cc1ccccc1)C(N)=O | 83
4 |  | 6.10 |  |  | 6.04 | Cc1cccc(C)c1NC(=O)NCCCC[C@H](NC(=O)[C@H](Cc1c[nH]c2ccccc12)NC(=O)OC(C)(C)C)C(=O)N[C@@H](CC(=O)O)C(=O)N[C@@H](Cc1ccccc1)C(N)=O (Boc-WK([CO-NH(2,6-Me2-phenyl)])DF-NH2) | 40
5 |  | 8.10 | 9.11 |  | 8.21 | CC(C)(C)OC(=O)N[C@@H](Cc1c[nH]c2ccccc12)C(=O)N[C@@H](CCCCNC(=O)Nc1ccccc1C(F)(F)F)C(=O)N[C@@H](CC(=O)O)C(=O)N[C@@H](Cc1ccccc1)C(N)=O (Boc-WK([CO-NH(2-CF3-phenyl)])DF-NH2) | 100
6 |  |  |  |  | 8.34 | CC(C)(C)OC(=O)N[C@@H](Cc1c[nH]c2ccccc12)C(=O)N[C@@H](CCCCNC(=O)Nc1ccccc1Cl)C(=O)N[C@@H](CC(=O)O)C(=O)N[C@@H](Cc1ccccc1)C(N)=O (Boc-WK([CO-NH(2-ClPh)])DF-NH2) | 91
7 |  |  |  |  | 7.92 | Cc1ccccc1NC(=O)NCCCC[C@H](NC(=O)[C@H](Cc1c[nH]c2ccccc12)NC(=O)OC(C)(C)C)C(=O)N[C@@H](CC(=O)O)C(=O)N[C@@H](Cc1ccccc1)C(N)=O (Boc-WK([CO-NH(2-Me-phenyl)])DF-NH2) | 101
8 |  |  |  |  | 6.85 | Cc1ccc(NC(=O)NCCCC[C@H](NC(=O)[C@H](Cc2c[nH]c3ccccc23)NC(=O)OC(C)(C)C)C(=O)N[C@@H](CC(=O)O)C(=O)N[C@@H](Cc2ccccc2)C(N)=O)cc1 (Boc-WK([CO-NH(4-Me-phenyl)])DF-NH2) | 91
9 |  | 6.64 |  |  |  | CC(C)(C)OC(=O)N[C@@H](Cc1c[nH]c2ccccc12)C(=O)N[C@@H](CCCCNC(=O)NCc1ccccc1)C(=O)N[C@@H](CC(=O)O)C(=O)N[C@@H](Cc1ccccc1)C(N)=O (Boc-WK([CO-NHBn])DF-NH2) | 
10 |  | 6.77 |  | 5 |  | CC(C)(C)OC(=O)N[C@@H](Cc1c[nH]c2ccccc12)C(=O)N[C@@H](CCCCNC(=O)Nc1ccc(C(F)(F)F)cc1)C(=O)N[C@@H](CC(=O)O)C(=O)N[C@@H](Cc1ccccc1)C(N)=O (Boc-WK([CO-NHPh(4-CF3)])DF-NH2) | 
11 |  |  | 8.38 |  | 7.26 | CC(C)(C)OC(=O)N[C@@H](Cc1c[nH]c2ccccc12)C(=O)N[C@@H](CCCCNC(=O)NC1CCCCC1)C(=O)N[C@@H](CC(=O)O)C(=O)N[C@@H](Cc1ccccc1)C(N)=O (Boc-WK([CO-NHcHex])DF-NH2) | 97
12 |  | 6.77 | 7.38 | 33 | 6.48 | CC(C)(C)NC(=O)NCCCC[C@H](NC(=O)[C@H](Cc1c[nH]c2ccccc12)NC(=O)OC(C)(C)C)C(=O)N[C@@H](CC(=O)O)C(=O)N[C@@H](Cc1ccccc1)C(N)=O (Boc-WK([CO-NHtBu])DF-NH2) | 73
13 |  | 6.80 | 7.36 | 44 | 6.51 | CC(C)(C)OC(=O)N[C@@H](Cc1c[nH]c2ccccc12)C(=O)N[C@@H](CCCCNC(=O)Nc1c(Cl)cccc1Cl)C(=O)N[C@@H](CC(=O)O)C(=O)N[C@@H](Cc1ccccc1)C(N)=O (Boc-WK([CO-X1])DF-NH2) | 66
14 |  | 7.64 | 8.36 | 250 |  | CC(C)c1ccccc1NC(=O)NCCCC[C@H](NC(=O)[C@H](Cc1c[nH]c2ccccc12)NC(=O)OC(C)(C)C)C(=O)N[C@@H](CC(=O)O)C(=O)N[C@@H](Cc1ccccc1)C(N)=O (Boc-WK([CO-X2])DF-NH2) | 85
15 |  | 7.66 | 8.72 |  | 7.68 | CC(C)(C)OC(=O)N[C@@H](Cc1c[nH]c2ccccc12)C(=O)N[C@@H](CCCCNC(=O)Nc1ccccc1[N+](=O)[O-])C(=O)N[C@@H](CC(=O)O)C(=O)N[C@@H](Cc1ccccc1)C(N)=O (Boc-WK([CO-X3])DF-NH2) | 100
16 |  |  |  |  | 7.29 | Cc1cccc(NC(=O)NCCCC[C@H](NC(=O)[C@H](Cc2c[nH]c3ccccc23)NC(=O)OC(C)(C)C)C(=O)N[C@@H](CC(=O)O)C(=O)N[C@@H](Cc2ccccc2)C(N)=O)c1 (Boc-WK([CO-X5])DF-NH2) | 95
17 |  |  |  |  | 8.08 | COc1ccccc1NC(=O)NCCCC[C@H](NC(=O)[C@H](Cc1c[nH]c2ccccc12)NC(=O)OC(C)(C)C)C(=O)N[C@@H](CC(=O)O)C(=O)N[C@@H](Cc1ccccc1)C(N)=O (Boc-WK([CO-X6])DF-NH2) | 100
18 | 8.07 |  |  |  |  | CC(C)(C)OC(=O)N[C@@H](Cc1c[nH]c2ccccc12)C(=O)N[C@@H](CCCCNC(=O)Nc1ccc(Cl)cc1Cl)C(=O)N[C@@H](CC(=O)O)C(=O)N[C@@H](Cc1ccccc1)C(N)=O (Boc-WK([CO-X8])DF-NH2) | 
19 |  | 8.44 |  |  |  | CC(C)(C)OC(=O)N[C@@H](Cc1c[nH]c2ccccc12)C(=O)N[C@@H](CCCCNC(=O)Nc1ccccc1Br)C(=O)N[C@@H](CC(=O)O)C(=O)N[C@@H](Cc1ccccc1)C(N)=O (Boc-WK([CO-X10])DF-NH2) | 
20 |  |  | 8.15 | 200 | 6.85 | CC(C)(C)OC(=O)N[C@@H](Cc1c[nH]c2ccccc12)C(=O)N[C@@H](CCCCNC(=O)Nc1ccc2ccccc2c1)C(=O)N[C@@H](CC(=O)O)C(=O)N[C@@H](Cc1ccccc1)C(N)=O (Boc-WK([CO-βNA])DF-NH2) | 79
21 |  | 6.19 | 6.38 | 23 |  | Cc1ccccc1NC(=O)NCCC[C@H](NC(=O)[C@H](Cc1c[nH]c2ccccc12)NC(=O)OC(C)(C)C)C(=O)N[C@@H](CC(=O)O)C(=O)N[C@@H](Cc1ccccc1)C(N)=O (Boc-W[Orn]([CO-NH(2-Me-phenyl)])DF-NH2) | 36
22 |  | 4.92 |  | 0.083 |  | CC(C)(C)OC(=O)N[C@@H](Cc1c[nH]c2ccccc12)C(=O)N[C@@H](CCCCNC(N)=O)C(=O)N[C@@H](CC(=O)O)C(=O)N[C@@H](Cc1ccccc1)C(N)=O (Boc-W[hCit]DF-NH2) | 

Row | SMILES | pIC50 [1] | pIC50 [2] | pEC50 [3] | Selectivity [4] | pEC50 [6] | Max response [5] [%]
23 | COC(=O)c1ccccc1NC(=O)NCCCC[C@H](NC(=O)[C@H](Cc1c[nH]c2ccccc12)NC(=O)OC(C)(C)C)C(=O)N[C@@H](CC(=O)O)C(=O)N[C@@H](Cc1ccccc1)C(N)=O (Boc-WK([CO-2Abz-OMe])DF-NH2) |  | 7.47 |  | 91 |  | 
24 | CC(C)(C)OC(=O)N[C@@H](Cc1c[nH]c2ccccc12)C(=O)N[C@@H](CCCCNC(=O)Nc1cccc2ccccc12)C(=O)N[C@@H](CC(=O)O)C(=O)N[C@@H](Cc1ccccc1)C(N)=O (Boc-WK([CO-NH(1-naphthyl)])DF-NH2) |  | 7.80 | 8.80 | 690 | 7.85 | 103
25 | CC(C)(C)OC(=O)N[C@@H](Cc1c[nH]c2ccccc12)C(=O)N[C@@H](CCCCNC(=O)Nc1cccc(Cl)c1)C(=O)N[C@@H](CC(=O)O)C(=O)N[C@@H](Cc1ccccc1)C(N)=O (Boc-WK([CO-NH(3-Cl-phenyl)])DF-NH2) |  | 7.29 | 8.36 |  |  | 93
26 | CC(C)(C)OC(=O)N[C@@H](Cc1c[nH]c2ccccc12)C(=O)N[C@@H](CCCCNC(=O)Nc1ccc(Cl)cc1)C(=O)N[C@@H](CC(=O)O)C(=O)N[C@@H](Cc1ccccc1)C(N)=O (Boc-WK([CO-NH(4-Cl-phenyl)])DF-NH2) |  | 7.22 | 8.02 |  |  | 91
27 | CC(C)(C)OC(=O)N[C@@H](Cc1c[nH]c2ccccc12)C(=O)N[C@@H](CCCCNC(=O)Nc1cccc(C(F)(F)F)c1)C(=O)N[C@@H](CC(=O)O)C(=O)N[C@@H](Cc1ccccc1)C(N)=O (Boc-WK([CO-X9])DF-NH2) |  | 7.23 |  |  |  | 
28 | Cc1ccccc1NC(=O)NCCCCC[C@H](NC(=O)[C@H](Cc1c[nH]c2ccccc12)NC(=O)OC(C)(C)C)C(=O)N[C@@H](CC(=O)O)C(=O)N[C@@H](Cc1ccccc1)C(N)=O (Boc-W[hLys]([CO-NH(2-Me-phenyl)])DF-NH2) |  | 7.03 | 7.92 |  |  | 83
29 | CSCC[C@H](NC(=O)[C@H](Cc1ccc(OS(=O)(=O)O)cc1)NC(=O)[C@@H](N)CC(=O)O)C(=O)NCC(=O)N[C@@H](Cc1c[nH]c2ccccc12)C(=O)N[C@@H](CCSC)C(=O)N[C@@H](CC(=O)O)C(=O)N[C@@H](Cc1ccccc1)C(N)=O [SINCALIDE] |  |  | 9.33 |  | 8.92 | 
